Results taken from PMC3139708 (Nature chemical biology, 2011).
Entries after “also recorded” stand apart in the source; their conditions may differ. Where a SMILES comes first, the peptide text is derived from it. [ ]: non-standard residue; d: D form. βAla = NCCC(=O)O

Columns and labels:
FKBP(F36V) = FKBP(F36V) (Homo sapiens, UniProt P62942, F37V); experiment: Fluorescence polarization competition binding against Fl-SLF; settings: polarization signal; Fl-SLF 1 nM, FKBP(F36V) 100 nM
Summary of the method: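 Purified FKBP(F36V) and fluorescent Shield-1 analog Fl-SLF were held at fixed concentrations and incubated with a titration of synthetic test peptide. Tracer displacement was read as the decrease in fluorescence polarization.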

[1] = test system: transcription factors fused to LID (Oct4, Klf4, Sox2, Myc, Lin28, Nanog); type: cell-based, human; Nanog mouse; settings: 2 μM Shield-1, 24 h, NIH3T3, immunoblot
Summary of the method: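 LID was fused to the C-terminus of each of six transcription factors. Each was retrovirally transduced into NIH3T3 cells separately (4 μg/mL polybrene, 4 h, 37 °C; 24–36 h integration) in DMEM with 10% donor bovine serum. Cells got vehicle or 2 μM Shield-1 for 24 h. Lysates were immunoblotted with anti-Oct4, anti-Klf4, anti-HA (Sox2, Myc, Lin28) or anti-Flag (Nanog). α-Tubulin was the loading control; untransduced cells were the reference.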

Oct4-LID = experiment: Reprogramming of MEFs; type: cell-based, murine embryonic fibroblasts; settings: 2 μM Shield-1 from day 3 post-infection
Summary of the method: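 Fibroblasts came from transgenic mice carrying GFP driven by the Oct4 promoter. They were retrovirally transduced with Sox2, Myc, Klf4 and Oct4-LID, with untagged Oct4 as comparison. Vehicle or 2 μM Shield-1 was added on day 3 post-infection, and alkaline phosphatase staining was done on day 14. GFP-positive cells were moved to fresh feeder layer on day 19 and stained with APC anti-SSEA-1 on day 24.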

FKBP domain = settings: ref [18],[26]; cited from earlier work
[2] = test system: YFP-FKBP(F36V)-degron-LPLPLP fusions (CL1, CyclinB, encephalomyocarditis virus degron); type: cell-based; settings: NIH3T3, flow cytometry
YFP = experiment: Stability of YFP fused directly to the 19-residue peptide or its truncations; type: cell-based; settings: 1 μM Shield-1, 24 h, flow cytometry
Summary of the method: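 The 19-residue peptide was fused directly to YFP, without FKBP, and stably transduced into NIH3T3 cells by retrovirus. Cells were plated at 1 × 10⁵ per well, treated with vehicle or 1 μM Shield-1 for 24 h, trypsinised and analysed by flow cytometry (typically 10,000 events). Error bars are s.d. from at least two experiments.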

actin-GFP-LID = experiment: Depletion of β-actin-AcGFP-LID in NIH3T3 cells, fluorescence microscopy; type: cell-based, human; settings: 2 μM Shield-1, 24 hours
Summary of the method: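 NIH3T3 fibroblasts were retrovirally co-transduced (4 μg/mL polybrene, 4 h, 37 °C; then 24–36 h in growth medium) with human β-actin fused to Aequorea coerulescens GFP plus LID, and with β-actin-mCherry to mark microfilaments. Cells were cultured ± Shield-1, and green and red actin filaments were imaged by epifluorescence microscopy with a 40x objective.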

DD-mCherry = experiment: Simultaneous use of LID and DD systems in NIH3T3 cells: DD-mCherry; type: cell-based; settings: various concentrations of Shield-1, 24 h, flow cytometry and microscopy
Summary of the method: (§1)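 NIH3T3 cells stably co-transduced with YFP-LID and DD-mCherry were plated at 1 × 10⁵ cells/well. They were exposed to a range of Shield-1 concentrations for 24 h, then detached with trypsin-EDTA. YFP and mCherry were read in their respective channels by flow cytometry (typically 10,000 events) and by epifluorescence microscopy.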

[3] = test system: YFP-LID fusion proteins in U2OS cells; experiment: YFP-LID degradation in transiently transfected U2OS cells; type: cell-based; settings: 24 hours Shield-1
YFP-LID [4] = experiment: Time course of YFP-LID degradation and recovery in NIH3T3 cells, flow cytometry; type: cell-based; settings: NIH3T3, absence of cycloheximide
Summary of the method: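 Stably transduced NIH3T3 cells expressing YFP-LID were plated at 1 × 10⁵ cells/well. For degradation, Shield-1 was added and cells were sampled at various times. For recovery, Shield-1 was removed by changing to fresh growth medium containing 5 μM recombinant FKBP(F36V) at set times before analysis. YFP was read by flow cytometry, and the maximum fluorescence was set to 100%.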

YFP-LID [5] = experiment: Simultaneous use of LID and DD systems in NIH3T3 cells: YFP-LID; type: cell-based; settings: various concentrations of Shield-1, 24 h, flow cytometry and microscopy
Summary of the method: as §1

[6] = test system: YFP-LID fusion proteins in HeLa cells; experiment: YFP-LID degradation in transiently transfected HeLa cells; type: cell-based; settings: 24 hours Shield-1
YFP-LID [7] = experiment: Shield-dependent degradation of YFP-LID in NIH3T3 cells, flow cytometry; type: cell-based
Summary of the method: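 NIH3T3 cells were stably retrovirally transduced with YFP-FKBP(F36V) plus the 19-residue C-terminal peptide, with IRES-HcRed as infection marker. They were plated at 1 × 10⁵ per well and given vehicle or Shield-1 (1 pM–1 μM, or 1 μM for 24 h), then trypsinised. YFP was read by flow cytometry (typically 10,000 events) against untransduced-cell autofluorescence. Error bars are s.d. from at least two experiments.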

FKBP = settings: relative to Shield-1; ref [19]; cited from earlier work

FKBP(F36V), sequence (P62942 whole entry F37V): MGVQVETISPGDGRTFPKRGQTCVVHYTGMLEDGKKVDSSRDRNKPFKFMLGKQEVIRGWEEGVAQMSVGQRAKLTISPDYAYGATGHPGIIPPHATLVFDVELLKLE

CC(C)C[C@H](NC(=O)[C@H](CC(C)C)NC(=O)[C@@H](NC(=O)[C@@H](NC(=O)CNC(=O)[C@H](CCC(=O)O)NC(=O)[C@H](C)NC(=O)[C@@H](NC(=O)[C@H](CCC(=O)O)NC(=O)[C@H](CCC(=O)O)NC(=O)[C@@H](NC(=O)CNC(=O)[C@H](CCCNC(=N)N)NC(=O)[C@@H](NC(=O)CCN)[C@@H](C)O)C(C)C)C(C)C)C(C)C)C(C)C)C(=O)N[C@@H](CCCNC(=N)N)C(=O)N[C@@H](CCCNC(=N)N)C(=O)N[C@@H](CCCNC(=N)N)C(=O)NCC(=O)N[C@@H](CC(N)=O)C(=O)O [19-residue peptide] (H-[βAla]TRGVEEVAEGVVLLRRRGN-OH; N-terminus and C-terminus assumed)
displacement of tracer Fl-SLF from FKBP (FKBP(F36V)): dose-dependent decrease in polarization signal

CC[C@H](C(=O)N1CCCC[C@H]1C(=O)O[C@H](CCc1ccc(OC)c(OC)c1)c1cccc(OCCN2CCOCC2)c1)c1cc(OC)c(OC)c(OC)c1 [Shield-1]
degradation of LID-fused transcription factors [1]: all degraded in a Shield-1 dependent manner
reprogramming to iPS cells of cells expressing Oct4-LID in the presence of Shield-1 (Oct4-LID): unable to undergo reprogramming to iPS cells
affinity for the FKBP domain (FKBP domain): sub-nanomolar
stability of YFP-FKBP-degron-LPLPLP fusions with Shield-1 [2]: an increase in fluorescence was observed
effect of Shield-1 on the stability of YFP-19mer (YFP): this instability is not affected by Shield-1; also recorded: no effect on the stability of this fusion
GFP fluorescence of β-actin-GFP-LID after Shield-1 (actin-GFP-LID): GFP fluorescence was absent
mCherry (DD-mCherry) level (DD-mCherry): simultaneous stabilization of mCherry
degradation of YFP-LID fusion proteins [3]: could be degraded in transient transfected HeLa and U2OS cells
time for YFP levels to be reduced 50% upon addition of Shield-1 (YFP-LID [4]): 45 min
YFP-LID level (YFP-LID [5]): dose-dependent depletion of YFP-LID
degradation of YFP-LID fusion proteins [6]: could be degraded in transient transfected HeLa and U2OS cells
YFP fluorescence levels in Shield-treated cells above the background autofluorescence (YFP-LID [7]; relative to untransduced NIH3T3 cells, flow cytometry): 10-20%

CCC(CC)NC(=O)N1CCCC[C@H]1C(=O)O[C@H](CCc1ccc(OC)c(OC)c1)c1cccc(OCCN2CCOCC2)c1 [Shield-2]
binding potency for FKBP (FKBP): less potent binding ligand for FKBP
destabilization of the LID domain (YFP-LID [7]; NIH3T3 cells, compared with Shield-1): can also destabilize the LID domain although with slightly reduced potency
